Laboratory results from ChEMBL document CHEMBL1781999, “Lead optimization of aryl and aralkyl amine-based triazolopyrimidine inhibitors of Plasmodium falciparum dihydroorotate dehydrogenase with antimalarial activity in mice” (J Med Chem, 2011).
In brackets after ≈: the same amount, converted by molar mass.

Tests used:
[1] = target: T1, Dihydroorotate dehydrogenase (Plasmodium falciparum, UniProt Q54A96); assay: Inhibition of His6-tagged recombinant Plasmodium falciparum dihydroorotate dehydrogenase expressed in Escherichia coli using L-dihydroorotate as substrate after 5 to 10 mins by DCIP dye-based assay
T1 sequence (Q54A96 whole entry): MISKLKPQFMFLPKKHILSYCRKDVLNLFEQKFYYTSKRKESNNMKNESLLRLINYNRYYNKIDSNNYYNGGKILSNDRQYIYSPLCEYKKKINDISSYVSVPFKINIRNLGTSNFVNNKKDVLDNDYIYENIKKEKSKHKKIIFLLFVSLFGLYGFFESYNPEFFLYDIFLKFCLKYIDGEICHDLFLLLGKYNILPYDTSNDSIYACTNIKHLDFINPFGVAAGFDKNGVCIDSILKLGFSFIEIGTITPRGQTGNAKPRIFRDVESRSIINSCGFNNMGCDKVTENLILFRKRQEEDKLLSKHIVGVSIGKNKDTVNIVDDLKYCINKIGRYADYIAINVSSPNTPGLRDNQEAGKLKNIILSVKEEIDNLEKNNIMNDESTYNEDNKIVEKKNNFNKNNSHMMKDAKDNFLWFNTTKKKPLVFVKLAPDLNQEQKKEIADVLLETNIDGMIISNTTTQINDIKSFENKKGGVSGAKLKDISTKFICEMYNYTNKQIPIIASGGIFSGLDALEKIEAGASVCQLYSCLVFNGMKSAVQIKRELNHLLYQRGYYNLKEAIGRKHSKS

[2] = system: Plasmodium falciparum; assay: Antimalarial activity against Plasmodium falciparum 3D7 infected in human A positive erythrocytes by [3H]hypoxanthine uptake assay in presence of serum in medium; assay type: functional, organism-based
In short: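 Growth read by [3H]-hypoxanthine uptake. Each concentration run in quadruplicate and fitted to a four-parameter variable-slope log[I]-response model for 50% growth inhibition.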

[3] = Inhibition of His6-tagged recombinant Plasmodium berghei dihydroorotate dehydrogenase expressed in Escherichia coli using L-dihydroorotate as substrate after 10 to 15 mins by DCIP dye-based assay; settings: in the assay text read “5 to 10 mins” for “10 to 15 mins”
In short: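 Truncated soluble enzyme lacking the N-terminal membrane domain. Final concentrations: 0.2 mM L-dihydroorotate, 0.02 mM CoQD, 0.12 mM DCIP. Reaction started with 10 nM enzyme and read at 600 nm for 5–10 min at 20 °C. Inhibitor 0.01–100 μM in 3-fold steps, in triplicate. IC50 from a three-parameter fit of vi/vo from initial rates.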

[4] = Aqueous solubility of the compound in phosphate buffer at pH 6.5; assay type: physicochemical; settings: phosphate buffer, read-out: solubility
In short: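 Non-equilibrium solubility. Concentrated DMSO stocks were diluted into pH 6.5 phosphate buffer (final DMSO 1% v/v) and precipitation was monitored by nephelometry. Solubility is given as the concentration range just before a turbidity signal rose above background.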

[5] = target: Dihydroorotate dehydrogenase (quinone), mitochondrial (Homo sapiens, UniProt Q02127); assay: Inhibition of His6-tagged recombinant human dihydroorotate dehydrogenase expressed in Escherichia coli using L-dihydroorotate as substrate after 5 to 10 mins by DCIP dye-based assay
[6] = Partition coefficient, log D of the compound at pH 7.4 by UV-HPLC analysis; settings: octanol/water
[7] = Plasma protein binding in human by albumin chromatographic method; assay type: ADME, cell-free; settings: read-out: PPB (converted)
[8] = system: Liver microsomes; assay: Intrinsic clearance in human liver microsome assessed per mg of protein at 1 uM after 60 mins by LC-MS analysis; assay type: ADME; settings: microsomes, 1 h, 1 µM
In short: (§1)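 Microsomal stability. Compound at 1 μM with liver microsomes (0.4 mg/mL protein) in 0.1 M phosphate pH 7.4 at 37 °C. Started with an NADPH-regenerating system plus MgCl2; controls lacked NADPH. Quenched with cold acetonitrile at time points up to 60 min. Parent loss measured by LC-MS and fitted to exponential decay to give CLint.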

[9] = system: Liver; assay: Intrinsic clearance in mouse liver microsome assessed per mg of protein at 1 uM after 60 mins by LC-MS analysis; assay type: ADME; settings: microsomes, 1 h
In short: as §1

[10] = Inhibition of His6-tagged recombinant Plasmodium berghei dihydroorotate dehydrogenase expressed in Escherichia coli using L-dihydroorotate as substrate after 5 to 10 mins by DCIP dye-based assay

Dihydroorotate dehydrogenase (quinone), mitochondrial, sequence (Q02127 whole entry): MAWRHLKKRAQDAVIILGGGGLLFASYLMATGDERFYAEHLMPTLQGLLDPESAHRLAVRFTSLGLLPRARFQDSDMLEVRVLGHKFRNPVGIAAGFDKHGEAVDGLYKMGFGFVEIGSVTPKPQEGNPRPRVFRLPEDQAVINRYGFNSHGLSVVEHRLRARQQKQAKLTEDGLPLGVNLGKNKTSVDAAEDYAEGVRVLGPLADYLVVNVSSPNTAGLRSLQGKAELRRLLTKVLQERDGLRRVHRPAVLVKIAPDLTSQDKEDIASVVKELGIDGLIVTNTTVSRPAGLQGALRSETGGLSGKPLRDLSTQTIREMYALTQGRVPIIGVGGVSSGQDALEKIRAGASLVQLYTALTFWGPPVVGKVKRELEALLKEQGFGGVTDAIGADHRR

Structure (SMILES)	IC50 [1] [µM]	EC50 [2] [µM]	IC50 [3] [µM]	solubility [4] [µM]	IC50 [5] [µM]	logD [6]	fraction unbound [7]	CL [8] [µL/min/mg]	CL [9] [µL/min/mg]	IC50 [10] [µM]
CCCCCCc1ccc(Nc2cc(C)nc3ncnn23)cc1	4.2	> 5	20	–	–	–	–	–	–	–
Cc1cc(Nc2ccc3c(c2)CCC3)n2ncnc2n1	0.22	0.8	1	47 (≈ 12.5 µg/mL)	> 100	2.9	0.075	77	341	–
Cc1ccc(Nc2c3c(nc4ncnn24)CCC3)cc1F	–	8.3	1.3	–	> 100	–	–	–	–	–
Cc1cc(Nc2ccc(C(C)(C)C)cc2)n2ncnc2n1	0.078	0.32	0.4	11 (≈ 3.09 µg/mL)	> 100	3.4	0.068	43	–	–
Cc1cc(Nc2ccc(CC(F)(F)F)cc2)n2ncnc2n1	2.5	–	8.8	–	–	–	–	–	–	–
Cc1cc(Nc2ccc(N3CCOCC3)cc2)n2ncnc2n1	> 100	> 10	–	–	–	–	–	–	–	> 100
CCc1ccc(Nc2cc(C)nc3ncnn23)cc1	0.61	3.3	3.9	25 (≈ 6.33 µg/mL)	> 100	2.6	0.12	61	–	–
CCCCCc1ccc(Nc2cc(C)nc3ncnn23)cc1	0.82	> 5	22	–	> 100	–	–	–	–	–
CCc1cc(Nc2ccc(C(F)(F)F)cc2)n2ncnc2n1	0.78	2.3	2	–	> 100	–	–	–	–	–
Cc1cc(NOc2ccccc2)n2ncnc2n1	> 100	–	–	–	–	–	–	–	–	> 100
Cc1cc(NC2CCCCCCC2)n2ncnc2n1	> 100	–	–	–	–	–	–	–	–	–
C#Cc1ccc(Nc2cc(C)nc3ncnn23)cc1	1.1	5.1	4.1	100 (≈ 24.9 µg/mL)	> 100	2.2	0.182	8	27	–
Cc1cc(NC2Cc3ccc(F)cc3C2)n2ncnc2n1 (centres undefined)	0.61	1.3	1.4	–	> 50	–	–	–	–	–
Cc1cc(NCc2ccc(F)cc2)n2ncnc2n1	> 100	> 10	–	–	–	–	–	–	–	–
Cc1cc(NC2CCc3cc(F)ccc3C2)n2ncnc2n1 (centres undefined)	0.63	2.5	1.9	–	–	–	–	–	–	–
Cc1cc(Nc2ccc(Cl)c(F)c2)n2ncnc2n1	0.55	3.5	1.3	–	> 50	–	–	–	–	–
Cc1cc(Nc2ccc(N3CCCC3)cc2)n2ncnc2n1	3.5	> 20	> 50	–	–	–	–	–	–	–
Cc1cc(Nc2ccc3[nH]c(C(F)(F)F)nc3c2)n2ncnc2n1	21	25	> 50	–	–	–	–	–	–	–
Cc1cc(Nc2ccc(OC(C)(C)C)cc2)n2ncnc2n1	44	> 10	–	–	–	–	–	–	–	–
CCCCCCCc1ccc(Nc2cc(C)nc3ncnn23)cc1	24	> 5	> 50	–	–	–	–	–	–	–
Cc1cc(Nc2ccc3c(c2)OCO3)n2ncnc2n1	1.6	21	55	186 (≈ 50.1 µg/mL)	> 100	1.6	–	11	–	–
C=Cc1ccc(Nc2cc(C)nc3ncnn23)cc1	–	0.34	4.5	25 (≈ 6.28 µg/mL)	> 100	2.4	0.156	32	168	–
CCCCCCCNc1cc(C)nc2ncnn12	8.6	13	55	–	–	–	–	–	–	–
Cc1cc(Nc2ccc(C(C)(C)C#N)cc2)n2ncnc2n1	–	3.7	–	–	–	–	–	–	–	–
